We go through seven molecules from ChEMBL document CHEMBL1949532, “Novel dendrimeric lipopeptides with antifungal activity” (Bioorg Med Chem Lett, 2012).

Values after ≈ are worked out from the molar mass of the structure shown. Active and inactive are the calls of the source. The rule behind the calls is not given here. Starred links: 1 amine or outer side, 2 acyl side, 3 side chain; linkers in the order of their positions; H or OH if unused. Residues, ends and D or L forms follow the SMILES beside them. Groups on a side chain read outwards from the residue. *: point of attachment. εLys = N[C@@H](CCCCN[*:1])C(=O)[*:2]; ClZ = O=C(OCc1ccccc1Cl)*; Cbz = O=C(OCc1ccccc1)* Some results are limits rather than exact numbers.

The subject of series [1] is Staphylococcus aureus. Put plainly: Antibacterial activity against Staphylococcus aureus ATCC 25923 after 18 to 24 hrs by serial broth microdilution susceptibility test. Format: functional. In short, it runs like this:
(§1)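 MIC determined by serial microdilution in microplates. Candida inocula were prepared in L-glutamine-deficient RPMI-1640 medium.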

A further series concerns Pseudomonas aeruginosa. Description: Antibacterial activity against Pseudomonas aeruginosa ATCC 27853 after 18 to 24 hrs by serial broth microdilution susceptibility test. Type of series: functional. In short, it runs like this: as §1
(In general: Dilution methods test growth across graded concentrations, often in twofold steps.)

Series [2] relates to Escherichia coli. Put plainly: Antibacterial activity against Escherichia coli ATCC 25922 after 18 to 24 hrs by serial broth microdilution susceptibility test. Format: functional. The method in brief:
as §1

The subject of series [3] is Staphylococcus aureus. Description: Antibacterial activity against Staphylococcus aureus ATCC 43300 after 18 to 24 hrs by serial broth microdilution susceptibility test. Type of series: functional. In short, it runs like this: as §1
Series [4] has as its system Klebsiella pneumoniae subsp. pneumoniae. Put plainly: Antibacterial activity against Klebsiella pneumoniae subsp. pneumoniae ATCC 13882 after 18 to 24 hrs by serial broth microdilution susceptibility test. Format: functional. The method in brief:
as §1

Series [5] concerns Bordetella bronchiseptica. Description: Antibacterial activity against Bordetella bronchiseptica ATCC 4617 after 18 to 24 hrs by serial broth microdilution susceptibility test. Type of series: functional. In short, it runs like this:
as §1

The next series relates to Acinetobacter baumannii. Put plainly: Antibacterial activity against Acinetobacter baumannii ATCC 19606 after 18 to 24 hrs by serial broth microdilution susceptibility test. Type of series: functional. The conditions noted are these: ATCC 19606 = CIP 70.34 = JCM 6841. The method in brief: as §1
The test system of series [6] is Escherichia coli. Put plainly: Antibacterial activity against Escherichia coli ATCC BAA-198 after 18 to 24 hrs by serial broth microdilution susceptibility test. Type of series: functional. In short, it runs like this: as §1
Series [7] deals with Candida albicans. Description: Antifungal activity against Candida albicans ATCC 90028 after 24 to 48 hrs by serial broth microdilution susceptibility test. Format: functional. The method in brief: as §1
The test system of the next series is Candida parapsilosis. Description: Antifungal activity against Candida parapsilosis ATCC 22019 after 24 to 48 hrs by serial broth microdilution susceptibility test. To be noted: Lodderomyces parapsilosis. Type of series: functional. The method in brief:
as §1

For the next series, the system named is Pichia kudriavzevii. Put plainly: Antifungal activity against Candida krusei ATCC 6258 after 24 to 48 hrs by serial broth microdilution susceptibility test. Format: functional. The method in brief: as §1
A short description of series [8]: Toxicity in human erythrocytes assessed as hemolysis at 100 uM after 30 mins by spectrophotometry. Format: cell-based, Erythrocyte. The conditions noted are these: read-out: Activity. The method in brief: (§2)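 Human erythrocytes suspended in PBS were exposed to lipopeptides at 0.001–0.4 mmol/l and hemolysis was measured.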
The nature of series [9]: Toxicity in human erythrocytes suspended in L-glutamine deficient RPMI-1640 assessed as hemolysis after 30 mins by spectrophotometry relative to human erythrocytes suspended in PBS buffer. Type of series: cell-based. The conditions noted are these: erythrocyte, 0.5 h. In short, it runs like this: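 Hemolysis was measured for human erythrocytes resuspended in L-glutamine-deficient RPMI-1640 (the Candida MIC medium) and compared with erythrocytes suspended in PBS.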

Series [10] relates to Candida albicans. Description: Antifungal activity against Candida albicans ATCC 10231 assessed as morphological changes at < 7 uM after 6 hrs by calcofluor white and aniline blue staining-based fluorescence microscopy. Format: functional, organism-based. The method in brief: (§3)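 C. albicans ATCC 10231 yeast cells were incubated with compound for 6 h, at up to 2×MIC. Chitin was stained with Calcofluor White and glucan with Aniline Blue, then cells were examined by fluorescence microscopy against untreated controls.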

Series [11] relates to Candida albicans. Put plainly: Antifungal activity against Candida albicans ATCC 10231 assessed as pseudohyphae formation at 14 uM after 6 hrs by calcofluor white and aniline blue staining-based fluorescence microscopy. Type of series: functional, organism-based. In short, it runs like this: as §3
For series [12], the system named is Candida albicans. Put plainly: Antifungal activity against Candida albicans ATCC 10231 assessed as alteration in cell envelope at 4 uM after 2 hrs by scanning electron microscopy. Format: functional, organism-based.
Series [13] deals with Candida albicans. Put plainly: Antifungal activity against Candida albicans ATCC 10231 assessed as leakage of intracellular contents at 4 uM after 2 hrs by scanning electron microscopy. Type of series: functional, organism-based.
Series [14] concerns Candida albicans. Put plainly: Antifungal activity against Candida albicans ATCC 10231 assessed as loss of integrity at 10 uM after 2 hrs by scanning electron microscopy. Format: functional, organism-based.
Series [15] in a line: (§4) Inhibition of beta (1,3) glucan synthase in Candida albicans cell membrane using UDP-Glc as substrate assessed as aniline blue-glucan complex formation by microtiter-based fluorescence method. The method in brief:
(§5)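 β(1,3)-glucan synthase in the membrane fraction of C. albicans was assayed by a microtiter-based fluorescence method across a concentration range. Values are means of three independent experiments (SD); IC50 was determined.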

For series [16], the system named is Candida albicans. The series is described as §4. The method in brief:
as §5

Series [17] concerns Candida albicans. Description: Antifungal activity against Candida albicans ATCC 10231 assessed as increase in intracellular potassium release after 30 mins. Format: functional, organism-based. In short, it runs like this: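 Efflux of K+ from C. albicans cells was monitored continuously with a potassium-selective electrode. Release was expressed relative to a positive control, and EK50 was taken as the concentration releasing 50% of intracellular potassium.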

Series [18] can be described thus: Toxicity in human erythrocytes assessed as hemolysis at 50 uM after 30 mins by spectrophotometry. The conditions noted are these: read-out: Activity. Type of series: cell-based, Erythrocyte. The method in brief:
as §2

For orientation: MIC means the lowest concentration that inhibits growth of the organism. Higher therefore signals a need for much substance. One may read the IC50 as the concentration that gives 50% inhibition. One may read the EC50 as the concentration that produces a half-maximal response.

For the molecule `CCCCCCCCCCCCNC(=O)[C@H](Cc1ccccc1)NC(=O)[C@H](CCCCNC(=O)[C@@H](N)CCCCNC(=O)OCc1ccccc1Cl)NC(=O)[C@@H](N)CCCCNC(=O)OCc1ccccc1Cl.Cl.Cl`, the MIC against Staphylococcus aureus [1] worked out at 28 µM; against Pseudomonas aeruginosa it was 114 µM; with Escherichia coli [2], 56 µM; in the series on Staphylococcus aureus [3], 28 µM; in series [4], 114 µM; in series [5], 14 µM. For the same molecule, the MIC in the series on Acinetobacter baumannii amounted to 114 µM; in the series with Escherichia coli [6], 64 µM; against Candida albicans [7], 7 µM; in the series on Candida parapsilosis, 7 µM; against Pichia kudriavzevii, 7 µM. Further, in [8], the hemolysis at 0.5 h, 100 µM was 10%. For the same molecule, the Activity entry is “Toxic” in series [9] and “Dose-dependent effect” in the series on Candida albicans [17]. Also, the result with Candida albicans [10] was inactive. In addition, the outcome in the series with Candida albicans [11], in the series on Candida albicans [12], in the series with Candida albicans [13] and in the series with Candida albicans [14] was Active. The IC50 in series [15] was determined as 51 µM. In addition, the inhibition result with Candida albicans [16] was “Dose-dependent effect”. For the same molecule, the EC50 in the series on Candida albicans [17] (Candida albicans, ATCC 10231, 0.5 h) was found to be 13 µM.
In the case of `CC1(C)S[C@@H]2[C@H](NC(=O)Cc3ccccc3)C(=O)N2[C@H]1C(=O)O` [PENICILLIN G], in the series on Staphylococcus aureus [1], the MIC came out at 6.6 µM (≈ 2.21 µg/mL).
`NC(=O)[C@H](Cc1ccccc1)NC(=O)[C@H](CCCCNC(=O)[C@@H](N)CCCCNC(=O)OCc1ccccc1Cl)NC(=O)[C@@H](N)CCCCNC(=O)OCc1ccccc1Cl` (H-Lys(ClZ)-Lys([εLys-ClZ])-Phe-NH2): the MIC was determined as 33 µM (≈ 29.2 µg/mL) against Staphylococcus aureus [1]; 67 µM (≈ 59.4 µg/mL) in the series on Pseudomonas aeruginosa; 33 µM (≈ 29.2 µg/mL) against Escherichia coli [2]; 17 µM (≈ 15.1 µg/mL) against Staphylococcus aureus [3]; 34 µM (≈ 30.1 µg/mL) in series [4]; 8 µM (≈ 7.09 µg/mL) in series [5]. Further, the MIC was determined as 67 µM (≈ 59.4 µg/mL) against Acinetobacter baumannii; 16 µM (≈ 14.2 µg/mL) in the series with Escherichia coli [6]; 33 µM (≈ 29.2 µg/mL) in the series with Candida albicans [7]; 33 µM (≈ 29.2 µg/mL) in the series on Candida parapsilosis; 33 µM (≈ 29.2 µg/mL) in the series with Pichia kudriavzevii.
The molecule `OC(Cn1cncn1)(Cn1cncn1)c1ccc(F)cc1F` [FLUCONAZOLE] gave an MIC against Candida albicans [7] of 13 µM (≈ 3.98 µg/mL). This counts as double-digit micromolar.
As for `NCCCC[C@H](NC(=O)OCc1ccccc1)C(=O)NCCCC[C@H](NC(=O)[C@H](CCCCN)NC(=O)OCc1ccccc1)C(=O)N[C@@H](Cc1ccccc1)C(N)=O` (Cbz-Lys-Lys([Lys-Cbz])-Phe-NH2), the MIC with Staphylococcus aureus [1] was > 144 µM; against Pseudomonas aeruginosa, > 144 µM; with Escherichia coli [2] it was > 144 µM; against Staphylococcus aureus [3] it was > 144 µM; in [4] it was > 144 µM; in series [5] it was 144 µM (≈ 118 µg/mL). Moreover, the MIC in the series on Acinetobacter baumannii was > 144 µM; in the series on Escherichia coli [6] it was > 144 µM; in the series with Candida albicans [7], > 128 µM; with Candida parapsilosis, > 144 µM; in the series with Pichia kudriavzevii, > 144 µM.
On to `CCCCCCCCNC(=O)[C@H](Cc1ccccc1)NC(=O)[C@H](CCCCNC(=O)[C@H](CCCCN)NC(=O)OCc1ccccc1)NC(=O)[C@H](CCCCN)NC(=O)OCc1ccccc1`, for which the MIC was 32 µM (≈ 29.7 µg/mL) in the series on Staphylococcus aureus [1]; 32 µM (≈ 29.7 µg/mL) in the series on Pseudomonas aeruginosa; 30 µM (≈ 27.9 µg/mL) in the series with Escherichia coli [2]; 16 µM (≈ 14.9 µg/mL) in the series on Staphylococcus aureus [3]; 128 µM (≈ 119 µg/mL) in [4]; 8 µM (≈ 7.43 µg/mL) in series [5]. Moreover, the MIC was 128 µM (≈ 119 µg/mL) against Acinetobacter baumannii; 8 µM (≈ 7.43 µg/mL) against Escherichia coli [6]; 32 µM (≈ 29.7 µg/mL) with Candida albicans [7]; 16 µM (≈ 14.9 µg/mL) with Candida parapsilosis; 16 µM (≈ 14.9 µg/mL) in the series on Pichia kudriavzevii. The hemolysis at 0.5 h, 50 µM in series [18] turned out to be 10%.
`O=C/C=C/c1ccccc1` [CINNAMALDEHYDE]: the IC50 in series [15] came to 1150 µM.
